Data set [1] is described as follows: Tmax in Balb/c mouse at 10 mg/kg, po measured up to 24 hrs by LC-MS/MS analysis. It counts as ADME, organism-based. Conditions: in vivo. In a few lines:
(§1)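 Male Balb/c mice, not fasted, food and water ad libitum; single oral dose. Tail-vein blood into heparinized tubes at 0.5, 1, 3, 5, 7, 9 and 24 h, stored at −80 °C. Whole blood protein-precipitated with acetonitrile containing internal standard, analyzed by LC−MS/MS (LOQ 2 ng/mL). Parameters by noncompartmental analysis with curve stripping. Mean of three mice per point.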

The test system of data set [2] is Plasmodium falciparum. As to the kind of experiment: Antiplasmodial activity against […] Plasmodium falciparum NF54 early gametocytes transfected with GFP-Luc […] at 5 uM incubated for 48 hrs by microscopy based luciferase reporter gene assay relative to control. It counts as functional. In a few lines:
(§2)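 NF54-Pfs16-GFP-Luc gametocytes, assays set up day 5 (early, stage II/III) or day 10 (late, stage IV/V). Culture at 2−3% gametocytemia, 1.5% hematocrit, 48 h drug exposure at 37 °C under 90% N₂/5% O₂/5% CO₂. Lysates mixed with luciferin; bioluminescence read with 10 s integration. Dual-point: one biological repeat in technical triplicate. Methylene blue (5 μM) reference.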

Data set [3] is described as follows: AUC (0 to t) in Balb/c mouse at 10 mg/kg, po measured up to 24 hrs by LC-MS/MS analysis. It counts as ADME, organism-based. Also noted: dose 10 mg/kg, time <=24. As to conditions: in vivo. In a few lines: as §1
The nature of data set [4]: Oral bioavailability in Balb/c mouse at 10 mg/kg measured up to 24 hrs by LC-MS/MS analysis. It counts as ADME, organism-based. As to conditions: in vivo. In a few lines: as §1
Data set [5] has as its system Plasmodium falciparum. As to the kind of experiment: Antiplasmodial activity against […] Plasmodium falciparum NF54 early gametocytes transfected with GFP-Luc […] at 1 uM incubated for 48 hrs by microscopy based luciferase reporter gene assay relative to control. Format: functional. In a few lines:
as §2

Data set [6] is described as follows: Kinetic solubility of the compound in pH 6.5 incubated for 24 hrs by HPLC-DAD analysis. It counts as physicochemical. As to conditions: buffer, read-out: Kinetic_solubility. In a few lines: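 Miniaturized shake-flask method. 10 mM DMSO stock dried down, phosphate buffer pH 6.5 added, shaken 24 h at 25 °C. Centrifuged 3500g for 15 min; supernatant analyzed by HPLC-DAD against 10−220 μM DMSO calibration curve. Reserpine, hydrocortisone and MMV390048 as controls.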

The nature of data set [7]: Metabolic stability in human liver microsomes assessed as compound remaining at 1 uM incubated for 30 mins by LC-MS/MS analysis. Format: ADME, Microsome. Conditions: read-out: Stabilty. In a few lines: (§3)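 Single-point design: 1 μM compound with 0.4 mg/mL liver microsomes in 0.1 M phosphate buffer pH 7.4 for 30 min. Quenched with ice-cold acetonitrile containing carbamazepine internal standard, centrifuged, analyzed by LC−MS/MS. Percent remaining from internal-standard-corrected peak areas at 30 min versus 0 min. Propranolol, midazolam and MMV390048 as controls.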

Data set [8] is described as follows: Metabolic stability in mouse liver microsomes assessed as compound remaining at 1 uM incubated for 30 mins by LC-MS/MS analysis. It counts as ADME, Microsome. Conditions: read-out: Stabilty. In a few lines:
as §3

The subject of data set [9] is Hemozoin. As to the kind of experiment: Inhibition of beta-hematin formation […] incubated for 5 hrs by NP40 detergent-mediated assay. An outline of the steps:
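Cell-free β-hematin formation assay in NP-40 (305.5 μM) lipid-mimic medium. Compounds from 20 mM stock serially diluted across wells, in duplicate. Hematin suspended in 1 M acetate buffer pH 4.8; plates incubated ~5 h at 37 °C. Then pyridine solution (with HEPES pH 7.4) and acetone added; absorbance at 405 nm. IC₅₀ by curve fit.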

Data set [10] can be described thus: Resistance index, ratio of IC50 for antimalarial activity against asexual blood stage multi drug-resistant Plasmodium falciparum K1 to IC50 for antimalarial activity against asexual blood stage drug-sensitive Plasmodium falciparum NF54. It counts as functional. In a few lines: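 Resistance index is IC₅₀(K1)/IC₅₀(NF54). Both IC₅₀s came from the [³H]-hypoxanthine incorporation assay, as means of ≥2 independent experiments.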

In data set [11] the test system is Plasmodium falciparum. As to the kind of experiment: Antiplasmodial activity against […] Plasmodium falciparum NF54 late gametocytes transfected with GFP-Luc […] at 1 uM incubated for 48 hrs by microscopy based luciferase reporter gene assay relative to control. It counts as functional. An outline of the steps:
as §2

A short description of data set [12]: Clearance in Balb/c mouse at 3 mg/kg, iv measured up to 24 hrs by LC-MS/MS analysis. It counts as ADME, organism-based. Conditions: in vivo. An outline of the steps:
(§4)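 Intravenous dosing in male Balb/c mice, fed ad libitum. Tail-vein blood sampled into heparinized tubes at 0.17, 0.5, 1, 3, 5, 7, 9 and 24 h, frozen at −80 °C. Blood extracted by acetonitrile protein precipitation with internal standard; LC−MS/MS quantitation, LOQ 2 ng/mL. Noncompartmental analysis based on curve stripping.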

Data set [13] can be described thus: Selectivity index, ratio of IC50 for Cytotoxicity against CHO cells assessed as inhibition of cell viability by MTT assay to IC50 for antimalarial activity against asexual blood stage Plasmodium falciparum NF54 assessed as reduction in parasitemia incubated up to 72 hrs by [3H]hypoxanthine incorporation assay. Format: toxicity, cell-based. Conditions: hamster, read-out: Selectivity Index. In a few lines: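 Selectivity index is IC₅₀(CHO)/IC₅₀(NF54). […] IC₅₀ came from nonlinear dose-response fitting. Parasite IC₅₀ came from the [³H]-hypoxanthine assay.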

The subject of data set [14] is Plasmodium falciparum. As to the kind of experiment: Antimalarial activity against asexual blood stage drug-sensitive Plasmodium falciparum NF54 infected in erythrocytes assessed as reduction in parasitemia incubated up to 72 hrs by [3H]hypoxanthine incorporation assay. Format: functional, organism-based. In a few lines: (§5)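 [³H]-Hypoxanthine incorporation assay (modified) on asexual blood-stage P. falciparum in vitro. IC₅₀ values are means of ≥2 independent experiments.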

The test system of another data set is Plasmodium berghei. As to the kind of experiment: Antimalarial activity against GFP-transfected Plasmodium berghei ANKA infected in NMRI mouse model assessed as reduction in parasitemia at 50 mg/kg, po dosed 4 times relative to control. Also noted: scale not given: the % may be the effect or the level left. It counts as functional. An outline of the steps:
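Mice (n = 3) infected with GFP-transfected P. berghei ANKA. Compound in 70% Tween-80/30% ethanol, diluted 10-fold in water, given orally at 4, 24, 48 and 72 h post-infection. Blood taken day 4 (96 h); parasitemia by flow cytometry, detection limit 0.1%. Activity = difference in mean % parasitemia between control and treated, as % of control.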

Data set [15] can be described thus: Metabolic stability in rat liver microsomes assessed as compound remaining at 1 uM incubated for 30 mins by LC-MS/MS analysis. Format: ADME, Microsome. Conditions: read-out: Stabilty. An outline of the steps:
as §3

A further data set has as its system CHO. As to the kind of experiment: Cytotoxicity against CHO cells assessed as inhibition of cell viability by MTT assay. It counts as cell-based. Conditions: Cricetulus griseus.
Data set [16] concerns Hemozoin. As to the kind of experiment: Inhibition of Beta-hematin in early ring stage Plasmodium falciparum parasitized red blood cells assessed as hemozoin formation formation after 32 hrs by Giemsa staining based haemocytometric counting method.
The nature of data set [17]: Cmax in Balb/c mouse at 10 mg/kg, po measured up to 24 hrs by LC-MS/MS analysis. As to conditions: in vivo. The arrangement: route oral, dose 10 mg/kg, time <=24. It counts as ADME, organism-based. An outline of the steps: as §1
A short description of data set [18]: AUC (0 to t) in Balb/c mouse at 3 mg/kg, iv measured up to 24 hrs by LC-MS/MS analysis. Also noted: dose 3 mg/kg, time <=24. It counts as ADME, organism-based. Conditions: in vivo. An outline of the steps:
as §4

Data set [19] has as its system Plasmodium falciparum. As to the kind of experiment: Antiplasmodial activity against […] Plasmodium falciparum NF54 late gametocytes transfected with GFP-Luc […] at 5 uM incubated for 48 hrs by microscopy based luciferase reporter gene assay relative to control. It counts as functional. An outline of the steps: as §2

A short description of data set [20]: Volume of distribution at steady state in Balb/c mouse at 3 mg/kg, iv measured up to 24 hrs by LC-MS/MS analysis. It counts as ADME, organism-based. Conditions: in vivo, read-out: Vdss. An outline of the steps:
as §4

The subject of data set [21] is Plasmodium falciparum. As to the kind of experiment: Antimalarial activity against asexual blood stage multi drug-resistant Plasmodium falciparum K1 infected in erythrocytes assessed as reduction in parasitemia incubated up to 72 hrs by [3H]hypoxanthine incorporation assay. Format: functional, organism-based. In a few lines:
as §5

The nature of data set [22]: Volume of distribution in Balb/c mouse at 3 mg/kg, iv measured up to 24 hrs by LC-MS/MS analysis. It counts as ADME, organism-based. Conditions: in vivo. An outline of the steps:
as §4

Data set [23] concerns Plasmodium falciparum NF54. As to the kind of experiment: Inhibition of tubulin polymerization in asexual blood stage Plasmodium falciparum NF54 at 600 nM incubated for 24 hrs by tubulin tracker Oregon Green staining method. An outline of the steps:
(§6)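 Treatment at 600 nM for asexual parasites (~1% parasitemia, 5% hematocrit, sorbitol-synchronized rings) or 2400 nM for early gametocytes (~2% gametocytemia, 2% hematocrit, 20% I/60% II/20% III). 24 h at 37 °C, 90% N₂/5% CO₂/5% O₂, DMSO <0.1%. Stained with 250 nM Tubulin Tracker Oregon Green 488 for 30 min and Hoechst (100 nM) for 10 min. PBS-washed, imaged live by confocal microscopy. Colchicine (20 μM) positive control.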

Data set [24] concerns Plasmodium falciparum NF54. As to the kind of experiment: Inhibition of tubulin polymerization in asexual stage (II) Plasmodium falciparum NF54 early gametocytes at 2400 nM incubated for 24 hrs by tubulin tracker Oregon Green staining method. In a few lines: as §6
Data set [25] concerns Plasmodium falciparum NF54. As to the kind of experiment: Inhibition of tubulin polymerization in asexual stage (I) Plasmodium falciparum NF54 early gametocytes at 2400 nM incubated for 24 hrs by tubulin tracker Oregon Green staining method. An outline of the steps:
as §6

Data set [26] has as its system Plasmodium falciparum NF54. As to the kind of experiment: Inhibition of tubulin polymerization in […] Plasmodium falciparum NF54 early gametocytes at 2400 nM incubated for 24 hrs by tubulin tracker Oregon Green staining method. In a few lines: as §6

Converted amounts (≈) assume the structure as drawn. The source made the active and inactive calls. The rule behind the calls is not given here.

Results on two compounds are retold here after ChEMBL document CHEMBL4834426, “Antimalarial Benzimidazole Derivatives Incorporating Phenolic Mannich Base Side Chains Inhibit Microtubule and Hemozoin Formation: Structure-Activity Relationship and In Vivo Oral Efficacy Studies” (J Med Chem, 2021).

For `CCNCc1cc(Cl)cc(Nc2nc3cc(F)c(F)cc3[nH]2)c1O`, the Tmax in data set [1] stood at 42 min. In addition, the inhibition at 5 µM in the data set with Plasmodium falciparum [2] came out at 35%; with Plasmodium falciparum [19] it was 0%. The AUCt in data set [3] was determined as 11 µmol·min/L; in data set [18], 65 µmol·min/L. In data set [4], this compound gave a bioavailability of 5%. In addition, the inhibition at 1 µM with Plasmodium falciparum [5] and with Plasmodium falciparum [11] was 0% throughout. Further, the solubility kinetic at 24 h in data set [6] came to 12 µM (≈ 4.23 µg/mL). Further, the figures for the remaining at 0.5 h, 1 µM in [7], in data set [8] and in data set [15] were above 99%, 98% and above 99%, respectively. Moreover, the IC50 in the data set on Hemozoin [9] was 7150 nM; in the data set on Plasmodium falciparum [14] it was 250 nM; with CHO it was above 50000 nM; in the data set on Plasmodium falciparum [21], 780 nM. In addition, the Ratio IC50 in data set [10] is 3.12. Besides, the clearance in data set [12] was determined as 151 mL/min/kg. Moreover, the selectivity ratio at 72 h in data set [13] is above 200. The Activity with Plasmodium berghei is below 40%. Moreover, the result in the data set on Hemozoin [16] was Active. The compound also gave a Cmax in data set [17] of 26 nM. Further, the Vd stood at 58 L/kg in data set [20] and 96 L/kg in [22].

With `CCNCc1cc(Cl)cc(Nc2nc3ccccc3[nH]2)c1O`, the inhibition at 5 µM in the data set with Plasmodium falciparum [2] is 23%; with Plasmodium falciparum [19] it was 31%. In addition, the inhibition at 1 µM in the data set on Plasmodium falciparum [5] and in the data set on Plasmodium falciparum [11] was 0% throughout. The solubility kinetic at 24 h in [6] came to 200 µM (≈ 63.4 µg/mL). The results for the remaining at 0.5 h, 1 µM in [7], in data set [8] and in data set [15] were 93%, 97% and 98%, respectively. Besides, the inhibition result in data set [23], in data set [24] and in data set [26] was “Active” in each case. The half-maximal inhibitory concentration (IC50) with Hemozoin [9] is 12700 nM; in the data set on Plasmodium falciparum [14] it was 300 nM; in the data set on CHO, above 50000 nM; in the data set with Plasmodium falciparum [21] it was 880 nM. Further, the Ratio IC50 in data set [10] stood at 2.93. For the same compound, the selectivity ratio at 72 h in [13] was above 166. In addition, the Activity with Plasmodium berghei is listed as below 40%. In addition, the result in the data set on Hemozoin [16] was Active. In addition, the inhibition entry in [25] was “inactive”.
